Consider 167 variants from the RNAGym collection of RNA variant scans (doi:10.1126/science.aae0568).

Fewer inactive variants are shown than the library holds.

The labels stand for the following.
B1: tRNA (parent)
chain: GUUCCGUUGGCGUAAUGGUAACGCGUCUCCCUCCUAAGGAGAAGACUGCGGGUUCGAGUCCCGUACGGAACG

In the data set the parent is B1. Put plainly: yeast fitness relative to wild type (ratio to wild type); higher = fitter; tRNA-Arg(CCU), competitive growth, 37 C, YPD. An outline of the steps:
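Variants of the tRNA-Arg(CCU) gene were chemically synthesised with a 3% per-site mutation rate across 69 sites and placed at the native genomic locus in Saccharomyces cerevisiae. Six parallel replicates of the pooled strains were competed in YPD at 37°C for 24 hours, and gene amplicons from the start and end populations were read by 100-nucleotide paired-end sequencing. Darwinian fitness relative to wild type was derived from changes in genotype frequencies. Genotypes required ≥ 100 starting reads, and estimates < 0.5 were set to 0.5.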
On to A15U A21G C49U, for which the yeast fitness stood at 0.556. On to A15G A65C A69U, for which the yeast fitness came to 0.705.

On to A15G G58A, for which the yeast fitness worked out at 0.909. As to A15G G58C, the yeast fitness was determined as 0.949. With A15G C61G A70C the figure was 0.639.

In the case of A15G U16C, the yeast fitness is 0.927. With A15G U16A the figure was 0.919; with A15G G25A G38A, no more than 0.5. The same measure for A15G C24G U26A G52A G68C: 0.717; for A15G U54G: 0.612; for A15G U54A: 0.648. As to A15G U54C, the yeast fitness came to 0.905.

As for A15G C46G C61G, the yeast fitness is 0.567. With A15G C31A U54C the figure was no more than 0.5; with A15G C24G A37G, no more than 0.5; with A15G C24G C29U C34G U35C C46G A65G, no more than 0.5. The same measure for A15G C30U A70C: 0.615; for A15G G44C: 0.785. The same measure for A15G G39A C62G: 0.568.

On to A15G U35A G52A U59C C66A G67A, for which the yeast fitness is no more than 0.5. With A15G G38C C60G the figure was no more than 0.5; with A15G G48A G58C, 0.759; with A15G C29G C34G C66G, no more than 0.5.

With A15G C24G, the yeast fitness was found to be 0.586. With A15G C24A the figure was 0.587. A15G C24U: the yeast fitness came to 1.01. With A15G C46U C61G the figure was 0.581; with A15U A36C A40U A65U, no more than 0.5; with A15G G25A C30A G52A, 0.563. With A15G C30G A40U A42C C49G the figure was no more than 0.5; with A15G G25C C31U A70U, no more than 0.5; with A15U A20G C27U C66A, no more than 0.5. The same measure for A15G U53C C61G: no more than 0.5; for A15U A20C U32G: no more than 0.5. For A15G A69U, the yeast fitness turned out to be 1.04. The same measure for A15G A69G: 1.05. The same measure for A15G C33A U54A: no more than 0.5; for A15U A45C C49U: 0.618; for A15G G58C G68A: 0.593. On to A15G C30A, for which the yeast fitness was determined as 0.807.

For the variant A15G C30G, the yeast fitness was 0.631. The same measure for A15G C30U: 0.894; for A15G C34A: 0.811; for A15G G41A U53G: no more than 0.5. With A15G G67A A69U the figure was 0.637; with A15U A45C C55U, no more than 0.5. The same measure for A15G C29A A57C: no more than 0.5; for A15U A20C C34A G68C: no more than 0.5; for A15G C29G C31A A37G: no more than 0.5. As for A15U A42U C46U C55G, the yeast fitness is no more than 0.5. With A15U A36G G51C C55G the figure was no more than 0.5. The same measure for A15G C27U G44A G56C: no more than 0.5; for A15G G50A G56A: 0.552. With A15G C46U A69C the figure was 0.835. For A15G C34U A42G C49A, the yeast fitness is no more than 0.5. With A15G C29A G39A C46U the figure was no more than 0.5; with A15U A21C C29A U32A, 0.728; with A15G C31U U35C, 0.609. For A15G U47G G56A, the yeast fitness is no more than 0.5. On to A15G G23A G25A G38A A70U, for which the yeast fitness is no more than 0.5.

Turning to A15U A20C G23A G50C, the yeast fitness turned out to be 0.577. With A15G C31G U35C A57U the figure was no more than 0.5; with A15G G17A A65G, no more than 0.5. With A15G U19C A37U the figure was 0.622. Consider A15G U16A U19C C30U G52C, for which the yeast fitness is no more than 0.5. In the case of A15G G17C C34U C60A, the yeast fitness is no more than 0.5.

On to A15U A40G A65U, for which the yeast fitness is 0.516.

With A15G C29A A40G G48A, the yeast fitness was no more than 0.5. The same measure for A15G U26G: 0.703. The same measure for A15G U26C: 0.802; for A15G C30U C33A G41C C46U G48C: 0.551.

Take A15G G39C A40C: the yeast fitness stood at 0.622. With A15G G44C U59A the figure was no more than 0.5; with A15G C29A C61A C66G, 0.535; with A15U A43G U47A, 0.547. For A15G C30G A37C A65U C66G, the yeast fitness was no more than 0.5. As for A15U A36C G48C U59A C66U, the yeast fitness was no more than 0.5. The same measure for A15G G18A A45C: 0.57; for A15G C24U C29U C30G U35G C66U: no more than 0.5; for A15G G48A A70C: 0.748. With A15G A70U the figure was 1.03; with A15G G56C C61U, no more than 0.5. With A15U A43C G48A G68C the figure was no more than 0.5.

A15G C55U: the yeast fitness amounted to 0.75.

Take A15G C55G: the yeast fitness stood at 0.641. The same measure for A15G U16C A20C A21U U26C: no more than 0.5. Consider A15G G52C A70U, for which the yeast fitness is no more than 0.5. For A15G C22U A70C, the yeast fitness is 0.594.

As for A15G U26C G63A, the yeast fitness is no more than 0.5. The same measure for A15G U54A C62U: no more than 0.5. The same measure for A15U A40U: 0.637; for A15G U47C A69C: 0.754; for A15U A20U G56C: no more than 0.5.

On to A15G C27U A69U, for which the yeast fitness was found to be 0.808. On to A15U A21G G25C C33A A37U, for which the yeast fitness was found to be 0.554. With A15U A20C G23A C30U the figure was no more than 0.5; with A15G G18A C49U, 0.669. Regarding A15G C24G U32A G41A, the yeast fitness was no more than 0.5. For A15G C22G A36U A40G A69U, the yeast fitness was no more than 0.5. For A15G U26G A65C, the yeast fitness came to 0.632. The same measure for A15G G41C: 0.827; for A15G G18A G58C A69U: no more than 0.5; for A15G U26C U32A C34U G38C G51A A57C C66U: no more than 0.5. With A15G G17A U26C C61U G67A the figure was no more than 0.5; with A15U A36G C55G G56A, 0.535.

Consider A15G G17A C46U, for which the yeast fitness is 0.738.

A15G U28C C30U A69U: the yeast fitness came to 0.633. With A15G G44A G50C A70G the figure was no more than 0.5; with A15G U28G A42U G48A C61U, no more than 0.5. The same measure for A15U A20G G63C: 0.555; for A15G C60G: 0.668; for A15G C60A: 0.687. The same measure for A15G C27G C55U: no more than 0.5; for A15G G25A C61U: 0.558; for A15U A40U C49U: 0.599. In the case of A15U A42U C49G C60A, the yeast fitness was no more than 0.5. The same measure for A15G G41C G51C: no more than 0.5; for A15G C30G A37C C49U G63A: no more than 0.5. With A15G G25A C27U C49U the figure was 0.714. The same measure for A15G C29A G39A: 0.572; for A15G G44C C61U: 0.607.

In the case of A15G C30G U64C, the yeast fitness was no more than 0.5. As to A15U A42C U47A G63C A69C, the yeast fitness is no more than 0.5. With A15G U53A the figure was 0.667; with A15G U53G, 0.61. The same measure for A15G G41A C49A C66A: 0.53; for A15G C33G G44A C46G C66U: no more than 0.5. On to A15G C27A G44A C62U A65U, for which the yeast fitness is no more than 0.5. The same measure for A15G G52C: 0.568; for A15G G52U: 0.73. Consider A15G G52A, for which the yeast fitness stood at 0.772. The same measure for A15G C49A A69U: 0.579; for A15U A37U C49G A65G: no more than 0.5. With A15G C34U C49A the figure was 0.6; with A15G G44A C49U G50C A70G, no more than 0.5. With A15G C27A C49U C55G the figure was no more than 0.5; with A15G C31U A45U, 0.668. For the variant A15G C27U C62G, the yeast fitness is 0.627. The same measure for A15G G41A A69U: 0.615; for A15G G41C A45G: no more than 0.5; for A15G U19C C46G C55U: no more than 0.5. The same measure for A15G U47G A69C: no more than 0.5; for A15U A20G G52C A65U G67C: no more than 0.5. The same measure for A15G C29G: 0.635; for A15G C29A: 0.558. On to A15G C24G C29U C34G U35C C49U C62U, for which the yeast fitness is no more than 0.5. Take A15G C61U G67A: the yeast fitness came out at 0.549. With A15G C62U A69U the figure was 0.934. The same measure for A15G G39C U54C C55U: no more than 0.5; for A15G C30G G68A: no more than 0.5.

With A15G C61U, the yeast fitness was 0.65. The same measure for A15G C61A: 0.589; for A15G C61G: 0.698. With A15G G39A C49U the figure was 0.679; with A15U A20G A45U, no more than 0.5; with A15G C22G G23C A43C G50C A70U, no more than 0.5. A15G G25A C60U G68C: the yeast fitness stood at 0.561.

Consider A15G C27G A42G G63A, for which the yeast fitness is no more than 0.5.

With A15G C27U A65G, the yeast fitness was determined as 0.748. As to A15G C27U C29U A37C C60U A69C, the yeast fitness was no more than 0.5. In the case of A15G G41C C49G C55U C61A, the yeast fitness turned out to be 0.638. Regarding A15G U28G A42U G48A, the yeast fitness was no more than 0.5. With A15U A45C C49G G58C the figure was no more than 0.5; with A15G U28C U35A G38A C46G C62U, 0.718; with A15G G68U, 0.782. A15G G68C: the yeast fitness stood at 0.648. With A15U A43U C46G C61A the figure was no more than 0.5.
